WT yeast gro inh: growth inhibition of WT yeast, mitochondrial fusion screen | inhibition, % at 10 µM | mitochondrial fusion phenotypic screen, WT strain | 2.1% of 190,000 active | AID 1362; in the data active = inhibition above about 58%; tested in S. cerevisiae
Tb MetRS inh: Trypanosoma brucei MetRS inhibition | purified T. brucei MetRS, ATP depletion, Kinase-Glo luminescence | inhibition, % at 11.9 µM | 0.4% of 360,000 active;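 active = inhibition above a per-plate cutoff of the control wells' mean inhibition plus 3 SD, cut at about 5.5% in these data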;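 note: 0% = DMSO wells median and 100% = median of wells with control inhibitor compound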
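Test system: purified T. brucei MetRS enzyme. Also added: ATP, methionine and E. coli bulk tRNA substrates. Compound: 11.9 µM single point. Schedule: 15 min enzyme-compound preincubation, 2 h reaction, 10 min detection, 25 °C. Signal: luciferase luminescence of residual ATP, Kinase-Glo. Evaluation: percent inhibition versus plate control medians. Controls: DMSO wells, low control.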
MPTP inh: blocks calcium-induced mitochondrial swelling. isolated mouse mitochondria, Ca2+ swelling absorbance, 30 min. AID 602449. 1.4% of 360,000 active. inhibition, % at 10 µM;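 active = inhibition of 50% or more, scaled per plate between neutral and stimulator controls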;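 note: 0% = DMSO wells given calcium and 100% = 1 mM EGTA wells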
EBV gp42 block: EBV gp42 inhibition; Q1HVG2; Fluorescence polarization binding assay, mP read-out; inhibition, % (tested at 21.74 µM); 0.42% of 220,000 active; in the data active = inhibition above about 50%
Target sequence (Q1HVG2 whole entry, looked up): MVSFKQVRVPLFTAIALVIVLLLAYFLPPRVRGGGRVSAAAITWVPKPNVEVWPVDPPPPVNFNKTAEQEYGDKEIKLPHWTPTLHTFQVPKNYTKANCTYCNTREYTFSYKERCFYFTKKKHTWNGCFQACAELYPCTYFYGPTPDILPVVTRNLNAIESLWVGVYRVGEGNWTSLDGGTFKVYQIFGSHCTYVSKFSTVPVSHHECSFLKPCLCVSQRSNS
GRIN3A LBD mod: modulators (binders) of human NR3A ligand-binding domain. NR3A LBD differential scanning fluorimetry, Tm shift; 0% = protein alone, 100% = glycine-bound protein. Tm shift relative to glycine control, % at 25 µM. 2.5% of 340,000 active;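 active = melting temperature shift of at least 10% of the positive control shift, at one fixed dose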
CHOP inh: blocks CHOP induction under ER stress | CHO-K1 CHOP-promoter luciferase, tunicamycin-induced, 15-18 h | inhibition, % at 10 µM | 3.8% of 220,000 active | AID 2732;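 active = compounds that reduced the stress-induced luciferase reporter signal by more than about 70% of percent inhibition, limit read from the data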;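 note: 0% = tunicamycin plus vehicle and 100% = wells without tunicamycin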
Active calls of the source: *; / = no result shown. Hits are enriched below; roughly 6.4% of the tested compounds scored in any of these assays.

SMILES | WT yeast gro inh | Tb MetRS inh | MPTP inh | EBV gp42 block | GRIN3A LBD mod | CHOP inh
COc1cc(C2C(C#N)=C(N)Oc3cc(C)oc(=O)c32)cc2c1OCO2 (stereo not given) | 37 | 0 | 1 | 16 | -1 | -4
Cc1ccc2cc(NC(=O)c3cccc(F)c3)ccc2n1 | / | 2 | 1 | -10 | 4 | -3
CCOC(=O)Cn1ccc(NC(=O)c2ccc3c(c2)OCO3)n1 | / | -1 | -2 | / | 3 | /
Cn1c(SCC(=O)c2ccc3c(c2)Cc2ccccc2-3)nnc1-c1cccc(N)c1 | 0 | -1 | 2 | 24 | 1 | 93*
CCOc1cc(/C=C2/NC(=O)NC2=O)cc([N+](=O)[O-])c1O | 0 | -1 | 3 | -5 | 0 | -4
COc1cc(CNc2ccc(S(N)(=O)=O)cc2)ccc1OCc1ccccc1F | / | 0 | 5 | / | -7 | /
Cc1cccc(C(=O)Oc2ccc(/C=N/NC(=O)c3cc(O)cc(O)c3)cc2)c1 | / | 0 | 0 | / | 14* | /
Cc1ccc(N=Nc2ccc(O)c3ncccc23)cc1C | -1 | 0 | 4 | -5 | -6 | 92*
C=CCn1c(NC(C)c2cc(Cl)ccc2O)nc2ccccc21 (stereo not given) | 25 | 3 | 0 | 6 | -6 | 54
O=c1c(-c2ccccc2)c(-c2ccccc2)oc2cc(O)cc(O)c12 | / | -1 | 1 | / | 20* | /
CCOC(=O)c1cc(-c2ccc3c(c2)OCO3)nc2onc(C)c12 | 78* | -2 | 1 | -8 | 1 | 15
C/C(=N/OC(=O)c1ccc(C)cc1)c1cccs1 | 55 | -2 | 0 | -15 | 1 | 36
Cc1ccc(SCC(=O)Nc2cccc(-c3nnc(-c4ccco4)o3)c2)cc1 | 9 | 0 | 1 | -11 | 1 | 71*
Nc1ccc2c(c1)Cc1cc(Cl)c(Cl)cc1-2 | / | 0 | 3 | / | 15* | /
Cc1cc(C)n(CC(=O)NNC(=O)COc2ccc(Br)cc2F)n1 | / | 0 | -2 | / | 0 | /
O=C(COc1ccc(/C=N/NC(=O)c2ccccc2O)cc1)Nc1ccccc1 | 2 | 0 | -2 | 0 | 16* | -21
CC(C)(C)OC(=O)N1CCC(c2cc(=O)n3[nH]c(-c4ccc(Cl)cc4)cc3n2)CC1 | -17 | 0 | -1 | -18 | -1 | 70*
O=S(=O)(c1cccc(S(=O)(=O)N2CCOCC2)c1)N1CCCCCC1 | / | 0 | -1 | / | 0 | /
CSC(=S)N/N=C(\C)c1ccccc1 | 65* | 0 | -1 | -9 | -4 | -122
C/C(=N\Nc1nc(-c2ccccc2O)nc2ccccc12)c1ccccc1 | 0 | -1 | 3 | -8 | 13* | 49
Brc1ccc(Oc2nsnc2N2CCOCC2)cc1 | 15 | 0 | 1 | 6 | 1 | 84*
COC(=O)[C@@]1(C(C)C)N=C(c2cc(OC)c(OC)c(OC)c2)[C@]2(O1)C(=O)N(C)c1ccccc12 | / | -1 | 0 | / | / | /
Cc1nn(-c2ccccc2)c(C)c1NC(=O)COC(=O)c1ccccc1 | / | 0 | 0 | / | 0 | /
Cc1ccc(C(=O)OCn2ncc(Cl)c(Cl)c2=O)cc1 | 7 | -1 | 0 | -9 | -1 | 107*
CCOc1ccc(/C=C2/SC(=S)N(CCC(=O)Nc3ccc(C(=O)O)cc3)C2=O)cc1 | / | 0 | 4 | / | 4 | /
SMILES | WT yeast gro inh | Tb MetRS inh | MPTP inh | EBV gp42 block | GRIN3A LBD mod | CHOP inh
CCC(=O)/C=C1/Sc2ccccc2N1CC | -7 | -1 | 0 | -6 | -3 | 34
Cc1nc2ccccc2n1CC(=O)NCCN1CCCC1 | -5 | 0 | -1 | -20 | 0 | 14
CCOc1ccc(N2C(=O)CC(N3CCC(NC(=O)Nc4ccccc4)CC3)C2=O)cc1 (stereo not given) | 0 | -1 | 0 | -16 | 14* | 34
Cc1nn(Cc2ccc(F)cc2)c2sc(C(=O)Nc3nccs3)cc12 | 6 | 0 | 1 | -18 | -21 | 93*
OCC1NC[C@@H](O)C(O)[C@@H]1O (stereo not given in full) | / | / | / | / | / | 16
Brc1csc(/C=N/Nc2nc3ccccc3s2)c1 | 24 | -1 | 34 | -13 | 22* | 68
COc1cc(C2C=C(c3cccs3)Nc3ncnn32)cc(OC)c1OC (stereo not given) | 13 | 0 | -2 | 105* | -2 | -3
CCOC(=O)C1=C(NC(=S)NC(=O)c2ccccc2)c2ccccc2CC1C(C)C (stereo not given) | 78* | 0 | 1 | -4 | 4 | 89*
CCC1CCCCN1C(=O)CSc1nnc(-c2ccc(Cl)s2)o1 (stereo not given) | -2 | -1 | -1 | -23 | 3 | 15
O=C1NN(c2ccccc2)C(=O)/C1=C/c1ccc(Sc2cccc3ccccc23)o1 | -3 | -1 | 16 | 0 | -5 | 104*
Cc1ccccc1-n1nnnc1SCC(=O)NCC1(N2CCOCC2)CCCCC1 | / | 0 | 0 | / | 0 | /
O=C(NCc1ccccn1)C1CCN(S(=O)(=O)N2CCC3(CC2)OCCO3)CC1 | -11 | -1 | 0 | -5 | 1 | -13
Clc1ccc(-c2onc3c2CCCC3)cc1 | 15 | 0 | 2 | -8 | 1 | 78*
Cc1cc(C)n(-c2ccc(C(=O)Nc3nc4ccccc4s3)cc2)n1 | 1 | 0 | -2 | -2 | 15* | 90*
Brc1ccccc1OCCCCCN1CCCC1 | 13 | / | / | -8 | / | 11
CC1CC(C)(C)N(C(=O)CN2CCN(C)CC2)c2ccccc21 (stereo not given) | / | -1 | 0 | / | 1 | /
Cc1ccc(OCC(=O)Nc2ccc3oc(=O)ccc3c2)cc1 | / | 0 | 0 | / | -18 | /
Cn1c(N)c(C(=O)COc2ccc(Cl)cc2Cl)c(=O)n(C)c1=O | -8 | -1 | 1 | -30 | 1 | 24
Cn1nnnc1SCC(=O)Nc1ccc(Oc2ccccc2)cc1 | -5 | -1 | 2 | -12 | -1 | 75*
COCCN(CC(=O)NC1CCCCC1)C(=O)/C=C/C(=O)c1ccc(OC)cc1O | -5 | -1 | -1 | -14 | -2 | 108*
Cc1ccc(-n2cc(CN(C)Cc3nccn3C)c(-c3ccc(F)cc3)n2)cc1 | 76* | 0 | -1 | 2 | 0 | 30
CCOc1ccc(-c2c(C(=O)N/N=C/c3cccnc3)nnn2-c2nonc2N)cc1 | / | 0 | 0 | / | 2 | /
O=C(CSc1nc(CCC2CCCC2)nc2ccccc12)NCc1ccc2c(c1)OCO2 | -13 | 0 | 7 | -17 | 1 | 95*
CN1CCN(Cc2nc3ccccc3c(=O)n2Cc2nc(-c3ccc4ccccc4c3)cs2)CC1 | 81* | 0 | 0 | -1 | 1 | 88*
NS(=O)(=O)c1ccc(CNS(=O)(=O)c2ccc3c(c2)OCCO3)cc1 | / | 0 | 0 | / | -1 | /

Assay outcomes (PubChem BioAssay)
